High-throughput results: PubChem BioAssay, several laboratories
Compounds with a hit are over-represented: about 1.6% of the library has one in this group of screens.
NR2E3 ag-1 – inhibitors of NR2E3-RetCOR corepressor binding, primary screen, NR2E3 agonist project, biochemical, TR-FRET, GST-NR2E3, biotin-RetCOR; Photoreceptor-specific nuclear receptor (Homo sapiens), Q9Y5X4; 1536-well; inhibition of corepressor binding, % at 4.78 µM; actives 0.12% (n = 320,000);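 active means percent inhibition above the cutoff of mean plus 3 SD of all tested compounds, set per screening campaign, cut at about 20% in these data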;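 further: 0% = DMSO wells and 100% = biotin wells as full block of FRET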
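Test system: GST-NR2E3 and biotin-RetCOR proteins | Quantity: 1.35 nM GST-tagged NR2E3 final | Medium: Tris pH 7.5 | Also added: 7 nM biotin-RetCOR | Dosing: Compound at 4.8 µM, single dose | Timing: 5 h at 4 °C | Detection: Time-resolved FRET | Read-out basis: Percent inhibition | Benchmarks: Biotin wells as high control, 0.6% DMSO wells as low control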
PG9 Ab binder – binders of HIV-1 gp120 antibody PG9, primary screen, biochemical, TR-FRET. HIV-1 gp120 / PG9 antibody interaction. TR-FRET gp120-PG9 antibody binding. inhibition, % at 6.7 µM. actives 0.43% (n = 360,000); in the data active means inhibition above about 8.5%
NR1D1 modulator – modulators of Rev-erb alpha DNA binding, primary screen, biochemical, FITC-DNA, fluorescence polarization, uHTS; Nuclear receptor subfamily 1 group D member 1 (Homo sapiens), P20393; Rev-erbα–FITC-DNA binding, 90 min; activity, % at 10 µM; actives 0.79% (n = 370,000); AID 1259318, 2017;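 active means activity above about 14%, limit read from the data; passing the limit was not always enough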;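 further: 0% = DMSO wells with 35 nM protein and 100% = DMSO wells with 750 nM protein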
Target sequence (P20393 whole entry, looked up): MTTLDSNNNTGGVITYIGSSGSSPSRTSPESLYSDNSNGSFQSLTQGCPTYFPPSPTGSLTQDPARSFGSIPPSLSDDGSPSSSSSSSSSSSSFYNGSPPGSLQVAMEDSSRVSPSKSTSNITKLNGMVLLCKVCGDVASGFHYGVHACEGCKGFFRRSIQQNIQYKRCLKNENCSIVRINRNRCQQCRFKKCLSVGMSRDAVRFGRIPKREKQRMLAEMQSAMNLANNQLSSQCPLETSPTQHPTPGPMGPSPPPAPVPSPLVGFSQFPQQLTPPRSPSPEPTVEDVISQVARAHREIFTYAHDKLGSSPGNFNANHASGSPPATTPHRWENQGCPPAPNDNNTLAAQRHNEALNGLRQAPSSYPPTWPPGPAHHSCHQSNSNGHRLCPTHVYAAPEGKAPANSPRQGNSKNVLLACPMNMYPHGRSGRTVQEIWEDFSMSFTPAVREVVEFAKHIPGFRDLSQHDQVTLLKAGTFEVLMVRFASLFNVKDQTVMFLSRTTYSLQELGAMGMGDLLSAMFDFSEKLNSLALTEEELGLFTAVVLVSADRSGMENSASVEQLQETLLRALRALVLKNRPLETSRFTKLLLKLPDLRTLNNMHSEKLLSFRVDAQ
NR2E3 ag-2 – NR2E3 agonists in two-hybrid cells, primary screen, cell-based, luminescence, CHO-S, Gal4-NCOR/VP16-NR2E3; luciferase; actives 0.35% (n = 360,000); inhibition of corepressor binding, % at 3.98 µM; Photoreceptor-specific nuclear receptor (Homo sapiens), Q9Y5X4;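 active means inhibition above the mean of all tested compounds plus 3 SD, cut at about 70% in these data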;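 further: 0% = DMSO with NR2E3 transfected cells and 100% = cells lacking NR2E3 construct; higher means lower luciferase signal from less NR2E3 corepressor binding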
VLA-4 inh – inhibition in human VLA-4 binding assay, primary screen, VLA-4 allosteric modulator project, MLPCN library, flow cytometry, VLA-4 expressing cells; actives 0.2% (n = 330,000); ligand binding flow cytometry; inhibition, % (about 7 µM as worked out from the volumes in the protocol); in the data active means inhibition above about 50%
Rev-erbA confirm – modulators of Rev-erb alpha DNA binding, confirmation, biochemical, FITC-DNA, fluorescence polarization, single point; shares compounds with NR1D1 modulator; 90 min; activation, % at 25 µM; actives 61% (n = 3,000); AID 1259319, 2017;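 active means activation at or above a set limit, or at least 3 SD above the negative control mean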;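 further: 0% = 35 nM protein with DMSO and 100% = 750 nM protein high control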
RORg DNA counter – modulation of RORgamma DNA binding, dose response, counter-screen for Rev-erb alpha modulator project, biochemical, fluorescence polarization, FITC-DNA; shares compounds with NR1D1 modulator; purified RORgamma protein-FITC-DNA binding; IC50, µM; actives 8% (n = 910);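 active means Compounds whose fitted half-maximal concentration for disrupting protein-DNA binding is below 10 micromolar; the record names Rev-erb in its text, so the target is in doubt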
Starred values were filed as active, the others as inactive; . = no result shown.

SMILES	NR2E3 ag-1	PG9 Ab binder	NR1D1 modulator	NR2E3 ag-2	VLA-4 inh	Rev-erbA confirm	others
CC(=O)Nc1ccc(Nc2cc(C)nc3c(-c4ccc(Cl)cc4)c(C)nn23)cc1	-1.0	0.5	19.5*	-10.3	6.3	6.8
Cc1ccc(NC(=O)c2ccco2)nc1	.	-1.2	-4.8	-79.0	.	.
COCCNc1nc2c(-c3cccc(C(F)(F)F)c3)nnn2c2ccccc12	1.4	-2.2	51.8*	-38.9	7.7	18.1*
CN(C)c1cc(NC(=O)CNC(C)(C)C)c(O)c2c1C[C@H]1C[C@H]3[C@H](N(C)C)C(=O)C(C(N)=O)=C(O)[C@@]3(O)C(=O)C1=C2O	.	.	-36.2	.	.	.
Cc1ccc(/C=C2\SC(=S)N(CC(=O)Nc3cccnc3)C2=O)cc1	-3.4	-2.8	-3.4	-9.3	-10.8	.
CC(=O)c1c(O)cc(O)cc1CC(=O)O	1.2	-2.9	-4.3	-16.3	4.5	.
CCN(CC(=O)NCc1cccs1)S(=O)(=O)c1ccc(F)cc1	0.0	0.4	-6.9	-2.1	0.8	.
CC(=O)c1cccc(NC(=O)/C(=C\c2cccnc2)NC(=O)c2ccco2)c1	3.6	1.2	-5.3	-0.8	8.4	.
COc1ccc(-n2nc(C(=O)NCC(=O)N3CCN(c4ccccc4F)CC3)c3ccccc3c2=O)cc1OC	2.2	1.4	-4.9	-0.4	-5.2	.
Cn1cc(CN2CCCC(C(=O)c3nccn3C)C2)c(-c2cccc(Cl)c2)n1 (stereo not drawn)	2.0	-2.0	-3.5	35.3	8.7	.
CO/N=C(\C(=O)N[C@H]1C(=O)N2C(C(=O)OCOC(=O)C(C)(C)C)=C(/C=C\c3scnc3C)CSC12)c1csc(N)n1 (stereo partly drawn)	.	.	-10.6	.	.	.
CCOC(=O)c1cnc2cc(C)nn2c1C	-2.2	0.1	-4.1	-29.8	3.0	.
O=C(Cn1c(=S)[nH]c2ccccc2c1=O)N1CCN(c2ccccc2)CC1	3.7	-0.2	40.2*	3.8	4.4	23.6*
Cc1occc1-c1nnc(-c2cc([N+](=O)[O-])cc([N+](=O)[O-])c2)o1	0.7	-0.3	-0.5	-35.3	-4.2	.
CC(C)CCNC(=O)c1ccc(Cn2c(=S)[nH]c3ccccc3c2=O)cc1	1.5	4.0	28.9*	-24.7	-9.2	26.0*
COCCn1c(C)cc(C(=O)COC(=O)c2cccnc2SC)c1C	.	-0.1	4.8	-86.7	-7.0	.
Brc1ccc(Sc2cnc3ccccc3n2)cc1	5.3	6.7	49.2*	-45.2	4.4	35.2*	RORg DNA counter=>40
COc1ccc(-c2ccc3oc(-c4ccsc4)cc(=O)c3c2)cn1	.	-1.1	-0.7	-78.7	-11.6	.
CCOc1ccccc1NC(=O)c1cnc2n(c1=O)CCS2	-0.4	0.2	45.9*	-7.7	-15.7	37.9*	RORg DNA counter=>40
Cc1ccc2cc(C)c(SCC(=O)Nc3ccc(S(=O)(=O)N4CCCC4)cc3)nc2c1	0.2	2.3	26.8*	7.5	9.2	19.1*
Cc1ccc(C)c(NC(=O)CN(C)C(=O)c2ccc(-c3cccc(C(F)(F)F)c3)o2)c1	-1.4	6.0	21.9*	3.6	0.0	22.8*
Cc1ccc(-c2nc(N)c3c(-c4ccc(C)cc4)nn(C(C)(C)C)c3n2)cc1	0.7	1.1	30.2*	0.8	15.2	-0.9
COc1cc(-c2nc3sc(C)c(C)c3c(=O)o2)cc(OC)c1OC	-0.5	0.9	31.3*	14.1	12.4	17.6
Fc1ccc(-c2nc3ccc(Br)cn3c2Cc2cccc(F)c2)cc1	.	-1.4	-3.0	-25.6	.	.
